Reference: article PMC4324418 (ACS Chemical Neuroscience, 2014)
Residue numbers refer to the chain shown, from its start.

How the values were obtained:
[1] = rat (data not shown)
wild-type mice [2] = assay: Contextual fear conditioning, one-shock paradigm; assay type: in vivo, mouse; conditions: 3–30 mg/kg, measured 24 h later
In short: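 One-shock contextual conditioning used a 3 min session: 2 min habituation, one 0.4 mA shock, then 59 s before removal. Dosing was vehicle (10% Tween 80 in sterile water) or test compound at 3, 10 or 30 mg/kg IP. Mice were returned to the same chamber 24 h later, and percent time freezing was scored over 3 min.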

[3] = Pharmacokinetic and brain distribution studies in mice; conditions: for AUC(0-t) / Cmax / Tmax: male, C57BL/6, mouse, in vivo
[4] = system: 57 GPCRs, ion channels, and transporters; assay: Ricerca lead profiling screen, radioligand binding panel; conditions: 10 μM
[5] = Mouse brain homogenate binding; assay type: in vitro ADME
wild-type mice [6] = assay type: in vivo, mouse; conditions: data not shown
In short: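 Wild-type mice received vehicle (10% Tween 80, IP) or test compound (30 mg/kg IP). Thirty minutes later they received saline (IP) or MK-801 (0.3 mg/kg IP).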

human M4 = molecular target: T1, human M4 (Homo sapiens, UniProt P08173); assay type: cell-based; conditions: maximum response as % of the Emax of ACh
T1 sequence (P08173 1-479): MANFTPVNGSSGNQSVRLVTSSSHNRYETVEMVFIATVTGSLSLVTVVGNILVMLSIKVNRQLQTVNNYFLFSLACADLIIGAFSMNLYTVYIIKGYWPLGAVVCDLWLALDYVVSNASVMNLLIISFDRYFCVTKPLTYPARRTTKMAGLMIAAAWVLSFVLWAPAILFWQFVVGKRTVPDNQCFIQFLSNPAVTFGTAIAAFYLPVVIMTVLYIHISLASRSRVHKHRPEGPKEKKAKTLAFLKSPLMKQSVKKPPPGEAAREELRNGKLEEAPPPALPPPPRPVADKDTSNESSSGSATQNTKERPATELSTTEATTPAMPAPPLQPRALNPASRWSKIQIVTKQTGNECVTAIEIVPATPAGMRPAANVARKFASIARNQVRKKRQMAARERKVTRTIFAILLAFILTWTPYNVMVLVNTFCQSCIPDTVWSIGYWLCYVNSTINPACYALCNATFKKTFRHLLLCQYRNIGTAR

human M1 receptor = assay: Calcium mobilization, selectivity; assay type: cell-based
In short: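 Cells were seeded at 15000/well in DMEM with 10% dialyzed FBS, 20 mM HEPES and 1 mM pyruvate, then cultured overnight at 37 °C/5% CO2. M2 and M4 lines were cotransfected with Gqi5. Cells were loaded with 1 μM Fluo-4AM (HBSS, 20 mM HEPES, 2.5 mM probenecid, pH 7.4) for 50 min at 37 °C. ACh was added 140 s after test compound. Calcium signal was expressed as % of the 10 μM ACh maximum.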

cyno M4 = molecular target: T2, cyno M4 (Macaca fascicularis, UniProt G7PQB4); assay: Calcium mobilization, potentiation of ACh EC20; assay type: cell-based, cynomolgus monkey; conditions: maximum response as % of the Emax of ACh
T2 sequence (G7PQB4 1-479): T1 sequence (P08173 1-479) with S23T, V287M, A288T, P327S, R338K
In short: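 Receptor-expressing cells were plated at 15000 cells/well in DMEM with 10% dialyzed FBS, 20 mM HEPES and 1 mM pyruvate, and grown overnight at 37 °C/5% CO2. Test compound was added, then ACh at EC20 140 s later and at EC80 120 s later. Responses were normalized to 10 μM ACh maximum; ≥3 independent experiments.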

wild-type mice [7] = assay: Contextual fear conditioning, four-shock, MK-801-induced deficit; assay type: in vivo, mouse
In short: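 Subjects were wild-type and M4 KO mice, 8–11 weeks old, handled for 3 days and saline-injected 1 day before conditioning. Vehicle (10% Tween 80 in water, IP) or test compound (3–10 mg/kg IP) was given 30 min before saline or MK-801 (0.1–0.3 mg/kg IP). Mice entered the chamber 30 min later for a four-shock conditioning trial. Percent freezing was scored 24 h later, drug-free.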

[8] = Amphetamine-induced hyperlocomotion in wild-type mice; assay type: in vivo, mouse; conditions: mouse, brain, ip, WT mice
wild-type mice [9] = assay: as above; assay type: in vivo, mouse; conditions: WT mice, amphetamine […] SC

Compound: Cc1nnc2sc(C(=O)NCc3ccc(S(=O)(=O)C(F)(F)F)cc3)c(N)c2c1C [VU0467154, 5-amino-3,4-dimethyl-N-(4-((trifluoromethyl)sulfonyl)benzyl)thieno[2,3-c]pyridazine-6-carboxamide]
- biliary and urinary excretion of the parent compound [1]: Negligible
- acquisition of contextual fear conditioning behaviors (wild-type mice [2]): dose-dependent enhancement
- AUC(0-t) ([3]; ip, 3 mg/kg): 9.2 µM·h
- Cmax ([3]; ip, 3 mg/kg): 2000 nM
- Tmax ([3]; ip, 3 mg/kg): 1 h
- AUC(0-t) ([3]; ip, 10 mg/kg): 39 µM·h
- Cmax ([3]; ip, 10 mg/kg): 5600 nM
- Tmax ([3]; ip, 10 mg/kg): 0.5 h
- Tmax ([3]; ip, 30 mg/kg): 0.5 h
- AUC(0-t) ([3]; po, 10 mg/kg): 46 µM·h
- Cmax ([3]; po, 10 mg/kg): 7600 nM
- Tmax ([3]; po, 10 mg/kg): 1 h
- AUC(0-t) ([3]; po, 30 mg/kg): 66 µM·h
- Cmax ([3]; po, 30 mg/kg): 11000 nM
- Tmax ([3]; po, 30 mg/kg): 1 h
- brain AUC0–24h ([3]; mouse, IP 3 mg/kg, brain): 5.9 µM·h
- displacement of the radioligand ([4]; all targets included in this panel): ≤ 30%
- displacement of the radioligand ([4]; majority of targets): ≤ 20%
- fraction unbound [5]: 0.014
- serotonin utilization in the NAS and CP (wild-type mice [6]): Neither single nor combined administration of VU0467154 with MK-801 altered serotonin utilization
- %AChmax (human M4): 55%
- potentiation of ACh response (calcium response) (human M1 receptor): lack of a calcium response
- %AChmax (cyno M4): 57%
- effect on contextual fear conditioning (wild-type mice [7]; VU0467154 alone, four-shock): had no effect on contextual fear conditioning
- reversal of MK-801-induced deficits in the acquisition of contextual fear conditioning (wild-type mice [7]; pretreatment 3–10 mg/kg): dose-dependently reversed
- concentration at 2.5 h ([8]; 0.3 mg/kg, mean Cbrain, 0.3 mg/kg IP, at 2.5 h postadministration): 24 nM
- concentration at 2.5 h ([8]; 0.3 mg/kg, mean Cbrain,u, 0.3 mg/kg IP, 2.5 h, in vitro mouse fubrain 0.014): 0.3 nM
- concentration at 2.5 h ([8]; 3 mg/kg, mean Cbrain, 3 mg/kg IP, at 2.5 h postadministration): 157 nM
- concentration at 2.5 h ([8]; 3 mg/kg, mean Cbrain,u, 3 mg/kg IP, 2.5 h, in vitro mouse fubrain 0.014): 2.2 nM
- concentration at 2.5 h ([8]; 10 mg/kg, mean Cbrain, 10 mg/kg IP, at 2.5 h postadministration): 398 nM
- concentration at 2.5 h ([8]; 10 mg/kg, mean Cbrain,u, 10 mg/kg IP, 2.5 h, in vitro mouse fubrain 0.014): 5.6 nM
- concentration at 2.5 h ([8]; 30 mg/kg, mean Cbrain,u, 30 mg/kg IP, 2.5 h, in vitro mouse fubrain 0.014): 8.1 nM
- mean reversal of AHL (wild-type mice [9]; 0.3 mg/kg IP): 3.7%
- mean reversal of AHL (wild-type mice [9]; 1 mg/kg IP): 41.6%
- mean reversal of AHL (wild-type mice [9]; 3 mg/kg IP): 70.4%
- mean reversal of AHL (wild-type mice [9]; 10 mg/kg IP): 81.5%
- mean reversal of AHL (wild-type mice [9]; 30 mg/kg IP): 90.7%
